Source: paper PMC6387680 (Leukemia & lymphoma, 2011)
“And” between values parts separate entries of the source, which are not always exact repeats. Identical values can stand only once.

Columns and labels:
[1] = tested on: lymphocyte count; details: associated with decreasing lymph node size; cited from earlier work
[2] = tested on: Neoplastic B cells; assay: In vivo apoptosis by annexin V-FITC flow cytometry of peripheral blood; parameters: species or system human; details: for Peak value of apoptosis (annexin V-positive cells): CLL patient; for apoptotic B cells positive for CD19 and annexin V: time point not stated
Procedure, shortened: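 Peripheral blood was stained within 12 h of collection. Erythrocytes were lysed (150 mM NH4Cl, 10 mM KHCO3, 0.1 mM EDTA; 10 min, room temperature), spun 500 × g for 15 min and washed twice in PBS/0.1% NaN3. Cells were co-stained 30 min with annexin V-FITC plus tumour-marker antibodies (CD19, CD5 for CLL). Four-colour flow, ≥5000 lymphocytes per tube. Controls were thawed lymphocytes (positive) and fresh whole blood (negative).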

[3] = tested on: patients with relapsed lymphoma or CLL; assay: Toxicity of cycle 1 UCN-01 alone; assay type: in vivo, human
[4] = Plasma UCN-01 pharmacokinetics; assay type: in vivo, human
[5] = tested on: patients with refractory solid tumors; details: 24 patients; cited from earlier work
[6] = tested on: patients with refractory neoplasms; details: cited from earlier work
[7] = tested on: absolute lymphocyte count (ALC); assay: Absolute lymphocyte count after UCN-01; assay type: in vivo, human
[8] = cycle 1 UCN-01 alone, n (%) of 18 patients
[9] = human, plasma, iv, 45 mg/m^2/day
[10] = median, n=15, cycle 1, 72 h IV infusion at 45 mg/m^2/day

Q: For `CC[C@H](Nc1ncnc2[nH]cnc12)c1nc2cccc(F)c2c(=O)n1-c1ccccc1` [CAL-101], which “patients with an increase in lymphocyte count” value [1] is on record?
A: 60%

Q: For `CN[C@@H]1C[C@H]2O[C@@](C)([C@@H]1OC)n1c3ccccc3c3c4c(c5c6ccccc6n2c5c31)C(=O)N[C@@H]4O` [UCN-01, 7-hydroxystaurosporine], which “Peak value of apoptosis (annexin V-positive cells)” value ([2]; day 4 of cycle 1) is on record?
A: 15%

Q: What about the “Peak value of apoptosis (annexin V-positive cells)” value ([2]; day 28 of cycle 1) of the same compound?
A: 8%

Q: And the “apoptotic B cells positive for CD19 and annexin V” value (“apoptotic B cells positive” below) ([2]; patient 10, Figure 2 (B), low level)?
A: 2.6%

Q: And the “apoptotic B cells positive” value ([2]; patient 17, Figure 2 (C), low level)?
A: 3.8%

Q: And the “apoptotic B cells positive” value ([2]; patient 17, Figure 2 (E), high level)?
A: 38.9%

Q: What about the “grade 4 hyperuricemia, patients” value ([3]; among the three patients with tumor lysis syndrome) of the same compound?
A: three

Q: And the “Single episodes of grade 2 toxicities” value ([3]; cycle 1 UCN-01 alone)?
A: an elevated bicarbonate level, circulation cardiac-other, constipation, an elevated CPK, depression, dyspepsia, pruritus, and taste disturbance

Q: And the “grade 3 toxicities that occurred one time during cycle 1” value ([3]; cycle 1 UCN-01 alone)?
A: isolated elevated SGPT and one episode of febrile neutropenia

Q: What about the “Amylase, grade 2 or 3 toxicity” value [3, 8] of the same compound?
A: 2(11%)

Q: What about the “Creatinine, grade 2 or 3 toxicity” value [3, 8] of the same compound?
A: 4(22%)

Q: What about the “Headache, grade 2 or 3 toxicity” value [3, 8] of the same compound?
A: 8(44%)

Q: And the “Hemoglobin, grade 2 or 3 toxicity” value [3, 8]?
A: 6(33%)

Q: And the “Hyperglycemia, grade 2 or 3 toxicity” value [3, 8]?
A: 12(67%)

Q: What about the “Hypermagnesemia, grade 2 or 3 toxicity” value [3, 8] of the same compound?
A: 3(16%)

Q: And the “Hypoalbuminemia, grade 2 or 3 toxicity” value [3, 8]?
A: 2(11%)

Q: And the “Hypocalcemia, grade 2 or 3 toxicity” value [3, 8]?
A: 6(33%)

Q: What about the “Hyponatremia, grade 2 or 3 toxicity” value [3, 8] of the same compound?
A: 2(11%)

Q: And the “Hypoxia, grade 2 or 3 toxicity” value [3, 8]?
A: 6(33%)

Q: And the “Inf w/o neut (infection without neutropenia), grade 2 or 3 toxicity” value [3, 8]?
A: 2(11%)

Q: And the “Leukopenia, grade 2 or 3 toxicity” value [3, 8]?
A: 3(16%)

Q: What about the “Lymphopenia, grade 2 or 3 toxicity” value [3, 8] of the same compound?
A: 5(27%)

Q: What about the “Myalgia, grade 2 or 3 toxicity” value [3, 8] of the same compound?
A: 2(11%)

Q: And the “Nausea, grade 2 or 3 toxicity” value [3, 8]?
A: 8(44%)

Q: What about the “Neutropenia, grade 2 or 3 toxicity” value [3, 8] of the same compound?
A: 4(22%)

Q: What about the “Rash/desquamation, grade 2 or 3 toxicity” value [3, 8] of the same compound?
A: 2(11%)

Q: And the “SGOT (AST), grade 2 or 3 toxicity” value [3, 8]?
A: 3(16%)

Q: What about the “Stomatitis, grade 2 or 3 toxicity” value [3, 8] of the same compound?
A: 3(16%)

Q: What about the “Sup/vnt arrh (supraventricular arrhythmia), grade 2 or 3 toxicity” value [3, 8] of the same compound?
A: 2(11%)

Q: And the “Trans prbcs (transfused packed red blood cells), grade 2 or 3 toxicity” value [3, 8]?
A: 3(16%)

Q: And the “Tumor lysis, grade 2 or 3 toxicity” value [3, 8]?
A: 3(16%)

Q: And the “Vomiting, grade 2 or 3 toxicity” value [3, 8]?
A: 4(22%)

Q: What about the “tumor lysis syndrome (grade 3, CTCAE v2), patients” value ([3]; in vivo) of the same compound?
A: Three

Q: What about the “Hypocalcemia (grade 2), patients” value ([3]; six patients) of the same compound?
A: 33%

Q: And the creatinine peak ([3]; tumor lysis patients with renal dysfunction)?
A: 2.1 mg/dL

Q: And the “serum blood urea nitrogen [BUN] peak” value ([3]; two tumor lysis patients with renal dysfunction)?
A: 66 mg/dL and 40 mg/dL

Q: And the “difference in UCN-01 CLtot between cycle 1 (without FAMP) and cycle 2 (with FAMP)” value ([4]; five evaluable patients, paired t-test p = 0.27)?
A: no intra-individual difference

Q: What about the Vd ([4]; human, plasma, intravenous, 45 mg/m^2/day) of the same compound?
A: 3 to 18 L

Q: And the AUC(0-inf) [4, 9]?
A: 7260 µg·h/mL

Q: What about the Cmax [4, 9] of the same compound?
A: 16700 ng/mL

Q: And the VλZ [4, 10]?
A: 7.4 L

Q: And the “t1/2 (terminal)” value [4, 10]?
A: 15.02 days

Q: What about the objective responses [5] of the same compound?
A: no objective responses

Q: And the toxicities noted [5]?
A: grade 1–2 nausea, vomiting, hyperglycemia, and hypotension

Q: And the “MTD / recommended phase II dose” value ([6]; 3-day infusion)?
A: 42.5 mg/m^2/day

Q: And the “grade 4 hyperglycemia, patients” value ([6]; 42.5 dose level, complicated by steroids)?
A: 1/9

Q: What about the significant hematopoietic toxicity [6] of the same compound?
A: None of the patients had significant hematopoietic toxicity

Q: What about the “dose level at which DLT (> grade 3) occurred” value ([6]; nausea/vomiting, hyperglycemia, transient hypoxia) of the same compound?
A: 53 mg/m^2/ day

Q: And the “day of peak lymphocytosis” value ([7]; cycle 1)?
A: ≤ 4 days

Q: And the “increase in the absolute lymphocyte count (ALC)” value ([7]; first three of four patients with CLL, first cycle of UCN-01 alone)?
A: 2.0–2.7 fold

Q: And the “patients with lymphocytosis following UCN-01” value ([7]; in vivo)?
A: 15 of 18
